Data: ChEMBL document CHEMBL1914299, “Synthesis and antitumor activity of β-carboline 3-(substituted-carbohydrazide) derivatives” (Bioorg Med Chem, 2011)
Calls of active or inactive are those of the source. The rule behind the calls is not given here.

Columns and labels:
[1] = test system: Mus musculus; experiment: Antiinflammatory activity in mouse Ehrlich Ascitic tumor xenografted BALB/c mouse assessed as reduction in paw edema at 30 mg/kg, ip administered every 3 days for 15 days by plethysmograph analysis; type: functional, organism-based; design: dose 30 mg/kg
Outline: (§1)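 Ehrlich tumor cells collected from ascitic fluid and counted by Trypan blue exclusion, viability above 90%. Cells diluted in 0.9% PBS to […]. Injected sub-plantar into right hind paw of Balb/C mice (20–35 g), 2.5 × 10⁶ viable cells. Compound given ip every 3 days over 15 days, vehicle 0.9% saline, 5-fluorouracil 10 mg/kg as positive control. Paw volume measured by plethysmometer every 3 days until sacrifice on day 15.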

[2] = test system: MCF7; experiment: Antitumor activity against human MCF7 cells by SRB colorimetric assay; type: functional, cell-based
Outline: (§2)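 NCI sulforhodamine B colorimetric growth assay in 96-well plates. Each compound tested at four concentrations in 10-fold dilutions. Doxorubicin as positive control. IC50 taken from concentration–response curves as the concentration giving 50% reduction in cell growth versus untreated control cells.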

[3] = test system: NCI-H460; experiment: Antitumor activity against human NCI-H460 cells by SRB colorimetric assay; type: functional, cell-based; outline: as §2
[4] = test system: UACC-62; experiment: Antitumor activity against human UACC62 cells by SRB colorimetric assay; type: functional, cell-based; outline: as §2
[5] = test system: HT-29; experiment: Antitumor activity against human HT-29 cells by SRB colorimetric assay; type: functional, cell-based; outline: as §2
[6] = test system: 786-0; experiment: Antitumor activity against human 786-0 cells by SRB colorimetric assay; type: functional, cell-based; outline: as §2
[7] = test system: Mus musculus; experiment: Antitumor activity against mouse Ehrlich Ascitic tumor xenografted in BALB/c mouse assessed as reduction of tumor volume in paw at 30 mg/kg, ip administered every 3 days for 15 days measured on day 9 by plethysmograph analysis; type: functional, organism-based; design: dose 30 mg/kg; outline: as §1
[8] = test system: K562; experiment: Antitumor activity against human K562 cells by SRB colorimetric assay; type: functional, cell-based; outline: as §2
[9] = test system: Mus musculus; experiment: Acute toxicity in BALB/c mouse at 30 mg/kg, ip; type: organism-based; design: dose 30 mg/kg, route intraperitoneal; details: in vivo
[10] = test system: Mus musculus; experiment: Antitumor activity against mouse Ehrlich Ascitic tumor xenografted in BALB/c mouse assessed as reduction of tumor volume in paw at 10 mg/kg, ip administered every 3 days for 15 days measured on day 9 by plethysmograph analysis; type: functional, organism-based; design: dose 10 mg/kg
[11] = Antitumor activity against human PCO3 cells by SRB colorimetric assay; type: functional, cell-based; outline: as §2
[12] = test system: OVCAR; experiment: Antitumor activity against human OVCAR cells by SRB colorimetric assay; type: functional, cell-based; outline: as §2
[13] = test system: Mus musculus; experiment: Antitumor activity against mouse Ehrlich Ascitic tumor xenografted in BALB/c mouse assessed as reduction in paw edema at 30 mg/kg, ip administered every 3 days for 15 days measured on day 12 and day 15 by plethysmograph analysis; type: functional, organism-based; design: dose 30 mg/kg; outline: as §1

Compound | Activity [1] | IC50 [2] [µM] | IC50 [3] [µM] | IC50 [4] [µM] | IC50 [5] [µM] | IC50 [6] [µM] | Activity [7] | IC50 [8] [µM] | Activity [9] | Activity [10] | IC50 [11] [µM] | IC50 [12] [µM] | Activity [13]
CN(C)c1ccc(/C=N/NC(=O)c2cc3c([nH]c4ccccc43)c(-c3cccc([N+](=O)[O-])c3)n2)cc1 | Active | 0.63 | 2.11 | 1.34 | 9.8 | 0.04 | Active | 0.24 | Non-toxic | Active | 4.18 | 0.19 | Active
CC(C)=NNC(=O)c1cc2c([nH]c3ccccc32)c(-c2ccc(N(C)C)cc2)n1 |  | 16.8 | 25.4 | 10.1 | 35.6 | 26.5 |  | 23.4 |  |  | 19 | 40.5 | 
O=C(NN=C1CCCCC1)c1cc2c([nH]c3ccccc32)c(-c2cccc([N+](=O)[O-])c2)n1 |  | > 100 | > 100 | > 100 | > 100 | > 100 |  | 87.1 |  |  | > 100 | > 100 | 
COc1ccc(/C=N/NC(=O)c2cc3c([nH]c4ccccc43)c(-c3ccccc3)n2)cc1 |  | 11 | 59.4 | 65.6 | 38.5 | > 100 |  | 14.6 |  |  | 59.4 | 10 | 
O=c1[nH]cc(F)c(=O)[nH]1 |  |  |  |  |  |  |  |  |  | Active |  |  | 
COc1ccc(-c2nc(C(=O)N/N=C/c3ccc(N(C)C)cc3)cc3c2[nH]c2ccccc23)cc1 |  | > 100 | > 100 | > 100 | > 100 | > 100 |  | > 100 |  |  | > 100 | > 100 | 
COc1ccc(-c2nc(C(=O)N/N=C/c3ccccc3Cl)cc3c4ccccc4n(C)c23)cc1 |  | 14 | > 100 | > 100 | > 100 | > 100 |  | > 100 |  |  | > 100 | > 100 | 
O=C(NN=C1CCCCC1)c1cc2c([nH]c3ccccc32)c(-c2ccc([N+](=O)[O-])cc2)n1 |  | 25.6 | > 100 | > 100 | > 100 | 72.8 |  | > 100 |  |  | > 100 | > 100 | 
O=C(N/N=C/c1ccccc1)c1cc2c([nH]c3ccccc32)c(-c2ccccc2)n1 |  | 15.7 | 8.49 | 25.9 | > 100 | > 100 |  | 79.5 |  |  | 11.6 | 10.6 | 
O=C(N/N=C/c1ccccc1Cl)c1cc2c([nH]c3ccccc32)c(-c2ccc(O)cc2)n1 |  | 7.01 | 2.18 | 1.56 | 1.71 | 3.22 |  | 1.65 |  |  | 2.03 | 1.83 | 
O=C(NN=C1CCCC1)c1cc2c([nH]c3ccccc32)c(-c2ccc([N+](=O)[O-])cc2)n1 |  | > 100 | > 100 | > 100 | > 100 | > 100 |  | > 100 |  |  | > 100 | > 100 | 
O=C(N/N=C/c1ccc([N+](=O)[O-])cc1)c1cc2c([nH]c3ccccc32)c(-c2ccc(O)cc2)n1 |  | 12.3 | > 100 | 4.46 | 3.87 | 9.58 |  | 3.73 |  |  | 12.8 | 51 | 
COc1ccc(-c2nc(C(=O)N/N=C/c3ccccc3Cl)cc3c2[nH]c2ccccc23)cc1 |  | 10.4 | 1.43 | 5.57 | 1.26 | 2.52 |  | 2.52 |  |  | 4.52 | 7.43 | 
CC(C)=NNC(=O)c1cc2c([nH]c3ccccc32)c(-c2ccccc2)n1 |  | 14.2 | 19.8 | 10.1 | 19.8 | 16.1 |  | 6.69 |  |  | 15.4 | 26.4 | 
O=C(N/N=C/c1ccccc1)c1cc2c([nH]c3ccccc32)c(-c2ccc(O)cc2)n1 |  | 8.94 | 19.8 | 3.18 | 4.32 | 4.32 |  | 4.31 |  |  | 2.25 | 1.26 | 
O=C(NN=C1CCCC1)c1cc2c([nH]c3ccccc32)c(-c2ccccc2Cl)n1 |  | 7.37 | 13.8 | 11.7 | 20.1 | 11.7 |  | > 100 |  |  | 15 | 11.2 | 
COc1ccc(/C=N/NC(=O)c2cc3c([nH]c4ccccc43)c(-c3ccc([N+](=O)[O-])cc3)n2)cc1 |  | 8.19 | 4.58 | 9.69 | 8.92 | 14.1 |  | 7.54 |  |  | 7.54 | 21.4 | 
